Active and inactive are the calls of the source. No cut-off for these calls is given here.
Assays:
[1] = tested on: Salmonella typhi; test: Antibacterial activity against Salmonella typhi 115 assessed as growth inhibition after 24 hrs by dilution tube method; assay type: functional, Salmonella enterica subsp. enterica serovar Typhi; conditions: Salmonella enterica, 115, 24 h
Summary of the method: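 Dilution tube method in Tryptone Soya Broth; MIC (μg/ml) taken as highest dilution preventing visible growth; duplicates at every concentration; nitrofurantoin reference run under same conditions.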

[2] = tested on: Trichophyton mentagrophytes; test: Antifungal activity against Trichophyton mentagrophytes A-280 USPHS assessed as growth inhibition by agar dilution method; assay type: functional
[3] = tested on: Nannizzia gypsea; test: Antifungal activity against Microsporum gypseum 153 CSTM assessed as growth inhibition by agar dilution method; assay type: functional
[4] = tested on: Staphylococcus aureus; test: Antibacterial activity against Staphylococcus aureus ATCC 6538 assessed as growth inhibition after 24 hrs by dilution tube method; assay type: functional; conditions: ATCC 6538, 24 h
Summary of the method: (§1)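 Broth tube dilution in Tryptone Soya Broth, duplicate tubes at each concentration. MIC (μg/ml) was the highest dilution preventing visible growth. Nitrofurantoin run under the same conditions.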

[5] = tested on: Klebsiella pneumoniae; test: Antibacterial activity against Klebsiella pneumoniae ATCC 10031 assessed as growth inhibition after 24 hrs by dilution tube method; assay type: functional; conditions: ATCC 10031, 24 h; summary of the method: as §1
[6] = tested on: Histoplasma capsulatum; test: Antifungal activity against Histoplasma capsulatum RNSH Hi-70 1/2 assessed as growth inhibition by agar dilution method; assay type: functional
[7] = tested on: Agrobacterium tumefaciens; test: Antibacterial activity against Agrobacterium tumefaciens NRRL B-36 assessed as growth inhibition after 24 hrs by dilution tube method; assay type: functional; conditions: NRRL B-36, 24 h; summary of the method: as §1
[8] = Acute toxicity in ip dosed mouse; assay type: organism-based; conditions: in vivo
Summary of the method: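 Mice dosed intraperitoneally; LD50 determined.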

[9] = tested on: Trichophyton rubrum; test: Antifungal activity against Trichophyton rubrum 252 CSTM assessed as growth inhibition by agar dilution method; assay type: functional
[10] = tested on: Cryptococcus neoformans; test: Antifungal activity against Cryptococcus neoformans 103 assessed as growth inhibition by agar dilution method; assay type: functional
[11] = tested on: Enterococcus faecalis; test: Antibacterial activity against Streptococcus faecalis ATCC 10541 assessed as growth inhibition after 24 hrs by dilution tube method; assay type: functional; conditions: ATCC 10541, 24 h; summary of the method: as §1
[12] = tested on: Mycobacterium tuberculosis; test: Antibacterial activity against Mycobacterium tuberculosis H37Rv assessed as growth inhibition by serial dilution method; assay type: functional
Summary of the method: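 M. tuberculosis H37Rv maintained on Lowenstein–Jensen medium; tested in Youman's medium by serial dilution.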

[13] = tested on: Rodentolepis nana; test: Anthelmintic activity against viable ova stage of Hymenolepis nana infected in rat assessed as decrease in intestinal worm load at 250 mg/kg, po measured on day 3; assay type: functional, organism-based; design: dose 250 mg/kg
Summary of the method: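 Young male rats (25–30 g, University of Freiburg strain) infected with 200 viable ova, then given a single 250 mg/kg oral dose. Worms from each rat's small intestine collected and scored on day 3. A mean score of 0–10% of control taken as active.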

[14] = tested on: Pseudomonas aeruginosa; test: Antibacterial activity against Pseudomonas aeruginosa ATCC 10145 assessed as growth inhibition after 24 hrs by dilution tube method; assay type: functional; conditions: ATCC 10145, 24 h; summary of the method: as §1
[15] = tested on: Escherichia coli; test: Antibacterial activity against Escherichia coli 114 assessed as growth inhibition after 24 hrs by dilution tube method; assay type: functional; conditions: Escherichia coli, 114, 24 h; summary of the method: as §1
[16] = tested on: Microsporum canis; test: Antifungal activity against Microsporum canis VM-200 USPHS assessed as growth inhibition by agar dilution method; assay type: functional
[17] = tested on: Candida albicans; test: Antifungal activity against Candida albicans SKF 2270 assessed as growth inhibition by agar dilution method; assay type: functional
[18] = tested on: Nippostrongylus brasiliensis; test: Anthelmintic activity against larvae stage of Nippostrongylus brasiliensis infected in rat assessed as decrease in worm load at 250 mg/kg, po administered on day 8 post infection; assay type: functional, organism-based; design: dose 250 mg/kg
Summary of the method: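 Young male rats (25–30 g, University of Freiburg strain), 3 per compound, infected with 500 infective larvae; single 250 mg/kg oral dose on day 8. Worm loads of treated and control groups compared; 90% deparasitization taken as active. Whitlock–Bliss technique as modified by Steward.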

SMILES | MIC [1] | MIC [2] | MIC [3] | MIC [4] | MIC [5] | MIC [6] | MIC [7] | LD50 [8] | MIC [9] | MIC [10] | MIC [11] | MIC [12] | Activity [13] | MIC [14] | MIC [15] | MIC [16] | MIC [17] | Activity [18]
Cc1cc(OCCCC[N+](C)(C)Cc2ccc([N+](=O)[O-])o2)c(C(C)C)cc1Cl.[Br-] | > 200 µg/mL | > 200 µg/mL | > 200 µg/mL | 7.5 µg/mL | 5 µg/mL | > 200 µg/mL | 25 µg/mL | 75 mg/kg | > 200 µg/mL | 25 µg/mL | 25 µg/mL | 10 µg/mL | inactive | 1.5 µg/mL | > 200 µg/mL | > 200 µg/mL | > 200 µg/mL | inactive
C[N+](C)(CCCCCCOc1c(Br)cc(Br)cc1Br)Cc1ccc(Br)o1.[Br-] | 50 µg/mL | > 200 µg/mL | > 200 µg/mL | 2 µg/mL | 1.5 µg/mL | 25 µg/mL | 7.5 µg/mL | 25 mg/kg | > 200 µg/mL | 25 µg/mL | 5 µg/mL | 10 µg/mL | inactive | 1.5 µg/mL | 100 µg/mL | 100 µg/mL | > 200 µg/mL | inactive
Cc1cc(OCCCCC[N+](C)(C)Cc2ccc([N+](=O)[O-])o2)c(C(C)C)cc1Cl.[Br-] | 50 µg/mL | > 200 µg/mL | 100 µg/mL | 10 µg/mL | 2.5 µg/mL | 100 µg/mL | 25 µg/mL | 50 mg/kg | 100 µg/mL | 25 µg/mL | 10 µg/mL | 5 µg/mL | inactive | 2.5 µg/mL | > 200 µg/mL | 100 µg/mL | > 200 µg/mL | inactive
Cc1cc(OCCCCCCCC[N+](C)(C)Cc2ccc(Br)o2)c(C(C)C)cc1Cl.Cc1ccc(S(=O)(=O)[O-])cc1 | > 200 µg/mL | 200 µg/mL | 200 µg/mL | 100 µg/mL | 100 µg/mL | > 200 µg/mL | 100 µg/mL | – | 200 µg/mL | 50 µg/mL | 100 µg/mL | 25 µg/mL | – | 25 µg/mL | > 200 µg/mL | 100 µg/mL | > 200 µg/mL | –
C[N+](C)(CCCCCCCCCCCCCCOc1c(Br)cc(Br)cc1Br)Cc1ccc(Br)o1.Cc1ccc(S(=O)(=O)[O-])cc1 | 200 µg/mL | > 200 µg/mL | > 200 µg/mL | 100 µg/mL | 100 µg/mL | > 200 µg/mL | 200 µg/mL | – | > 200 µg/mL | 200 µg/mL | 100 µg/mL | 200 µg/mL | – | 50 µg/mL | > 200 µg/mL | 200 µg/mL | > 200 µg/mL | –
Cc1cc(OCCC[N+](C)(C)Cc2ccc(Br)o2)c(C(C)C)cc1Cl.[Br-] | 100 µg/mL | > 200 µg/mL | > 200 µg/mL | 10 µg/mL | 7.5 µg/mL | 100 µg/mL | 25 µg/mL | – | 100 µg/mL | 50 µg/mL | 10 µg/mL | 10 µg/mL | – | 4 µg/mL | > 200 µg/mL | 100 µg/mL | > 200 µg/mL | –
Cc1cc(OCCCCCCCCCCCCCC[N+](C)(C)Cc2ccc(Br)o2)c(C(C)C)cc1Cl.Cc1ccc(S(=O)(=O)[O-])cc1 | > 200 µg/mL | > 200 µg/mL | > 200 µg/mL | > 200 µg/mL | 200 µg/mL | > 200 µg/mL | > 200 µg/mL | – | > 200 µg/mL | > 200 µg/mL | > 200 µg/mL | > 200 µg/mL | – | 200 µg/mL | > 200 µg/mL | > 200 µg/mL | > 200 µg/mL | –
C[N+](C)(CCCCCCCCCCCCOc1c(Br)cc(Br)cc1Br)Cc1ccc(Br)o1.[Br-] | > 200 µg/mL | > 200 µg/mL | > 200 µg/mL | 200 µg/mL | 200 µg/mL | > 200 µg/mL | > 200 µg/mL | – | > 200 µg/mL | 200 µg/mL | 200 µg/mL | 100 µg/mL | – | 50 µg/mL | > 200 µg/mL | 200 µg/mL | > 200 µg/mL | –
C[N+](C)(CCCCCCCCOc1c(Br)cc(Br)cc1Br)Cc1ccc([N+](=O)[O-])o1.[Br-] | > 200 µg/mL | > 200 µg/mL | > 200 µg/mL | 4 µg/mL | 2 µg/mL | > 200 µg/mL | 10 µg/mL | – | > 200 µg/mL | 4 µg/mL | 4 µg/mL | 7.5 µg/mL | – | 2 µg/mL | > 200 µg/mL | > 200 µg/mL | > 200 µg/mL | –
Cc1cc(OCCC[N+](C)(C)Cc2ccc([N+](=O)[O-])o2)c(C(C)C)cc1Cl.[Br-] | 100 µg/mL | > 200 µg/mL | > 200 µg/mL | 25 µg/mL | 5 µg/mL | > 200 µg/mL | 25 µg/mL | – | > 200 µg/mL | > 200 µg/mL | 25 µg/mL | > 200 µg/mL | – | 2 µg/mL | > 200 µg/mL | > 200 µg/mL | > 200 µg/mL | –
C[N+](C)(CCCCCCOc1c(Br)cc(Br)cc1Br)Cc1ccco1.[Br-] | > 200 µg/mL | 100 µg/mL | 100 µg/mL | 25 µg/mL | 7.5 µg/mL | 50 µg/mL | 50 µg/mL | – | 100 µg/mL | 25 µg/mL | 25 µg/mL | 25 µg/mL | – | 5 µg/mL | > 200 µg/mL | 100 µg/mL | 50 µg/mL | –
